Most compounds without a hit are left out; they make up all but 3.1% or so of the library.
OX1R antag-1 = blocks the human orexin 1 receptor | inhibition, % at 5 µM | 330,000 compounds, 0.43% hits | O43613 | CHO/OX1R cells, Fluo-8 calcium fluorescence, orexin A | AID 434989;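 active = inhibition above its plate's threshold, mean inhibition of all tested compounds on the plate plus 3 SD, cut at about 37% in these data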;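 also: 0% = orexin A challenge wells and 100% = SB-334867-A antagonist wells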
Target sequence (O43613 whole entry, looked up): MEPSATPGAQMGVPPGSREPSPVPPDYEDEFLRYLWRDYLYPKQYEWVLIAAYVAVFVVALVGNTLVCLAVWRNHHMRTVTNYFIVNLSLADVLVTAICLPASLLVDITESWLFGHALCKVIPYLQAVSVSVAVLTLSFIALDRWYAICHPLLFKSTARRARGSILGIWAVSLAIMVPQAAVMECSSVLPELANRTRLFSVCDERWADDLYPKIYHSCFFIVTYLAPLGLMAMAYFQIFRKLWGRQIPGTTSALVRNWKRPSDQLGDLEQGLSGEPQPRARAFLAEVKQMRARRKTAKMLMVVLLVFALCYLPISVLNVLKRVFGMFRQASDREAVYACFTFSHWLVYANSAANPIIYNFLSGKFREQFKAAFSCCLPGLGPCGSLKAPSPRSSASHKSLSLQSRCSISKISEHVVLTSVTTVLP
CHO parental Ca = signal in parental CHO cells, OX1R antagonist counter-screen. AID 463079. inhibition, % at 5.6 µM. 330,000 compounds, 0.63% hits. parental CHO-K1, ATP-induced calcium, Fluo-8 fluorescence;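 active = inhibition above that plate's mean sample inhibition plus 3 SD, cut at about 26% in these data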;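 also: 0% = ATP-challenged DMSO wells and 100% = DMSO wells without ATP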
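Assay system: parental CHO cells; Read-out basis: percent inhibition of ATP-evoked calcium rise, normalized to controls; Benchmarks: ATP and no-ATP DMSO wells; Compound dosing: single nominal dose of 5.6 µM per compound; Signal: Fluo-8 calcium dye fluorescence; Also added: ATP as calcium-mobilizing challenge; Repeats: singlicate.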
GalR3 antag = blocks the human galanin receptor 3; O60755; HEK293 GalR3-CNG cAMP membrane potential fluorescence; galR3 body fused to GalR1 C-terminus; inhibition, % at 3 µM; 360,000 compounds, 0.44% hits; AID 651719;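 active = inhibition above the screen-wide average plus 3 SD, cut at about 13% in these data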;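 also: forskolin and galanin both at EC90 stimulate the cells; cAMP rise reported by CNG channel membrane potential dye signal; 0% = forskolin plus galanin with DMSO and 100% = forskolin alone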
GPR7 antagonist = antagonists of human GPR7 (neuropeptides B/W receptor 1); GPR7-expressing cells, fluorescence antagonist assay; inhibition, % at 4.4 µM; P48145; 290,000 compounds, 1.1% hits; in the data active = inhibition above about 16%, passing the limit was not always enough;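 also: cells stimulated with the agonist NPW; 0% = agonist with vehicle and 100% = vehicle without agonist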
OX1R antag-2 = blocks the human orexin 1 receptor; O43613; inhibition, % at 6.6 µM; 330,000 compounds, 1.8% hits; AID 485270; OX1R-expressing cells, FRET antagonist read-out; in the data active = inhibition mostly above about 38%, no sharp cut-off; inactive = mostly below about 40%;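 also: 0% = agonist challenge alone and 100% = reference antagonist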
Starred values were filed as active, the others as inactive.

`CCCCOc1ccc(C(=O)NC)cc1` gave OX1R antag-1 -15.7, CHO parental Ca -2.4, GalR3 antag 1.9, GPR7 antagonist -6.8 and OX1R antag-2 8.7.
For COc1cccc(/C=N/Nc2nc3ccccc3n3cnnc23)c1O the results were OX1R antag-1 -5.9, CHO parental Ca -2.3, GalR3 antag -3.9, GPR7 antagonist -10.3 and OX1R antag-2 67.0*.
For Cc1ccc2nsnc2c1S(=O)(=O)NCc1ccc2c(c1)OCO2 the results were OX1R antag-1 -36.0, CHO parental Ca 1.6, GalR3 antag -3.4, GPR7 antagonist -3.4 and OX1R antag-2 43.5*.
Screening CC1(C(=O)NC2CCN(Cc3ccccc3)CC2)CCN1Cc1cc2ccccc2o1 (centres undefined) returned GalR3 antag -7.6.
`CC(C)[C@H](NC(=O)c1ccc(Cl)c(Cl)c1)C(=O)N1CCC[C@H]1C(=O)NCCc1ccccc1Cl` gave GalR3 antag -6.3.
Screening O=[N+]([O-])CC(c1ccccc1)c1c[nH]c2ccccc12 (centres undefined) returned OX1R antag-1 -5.0, CHO parental Ca -1.3, GalR3 antag -0.5 and OX1R antag-2 11.1.
For O=S(=O)(c1ccc(Br)c2nsnc12)N1CCOCC1 the results were OX1R antag-1 0.5, CHO parental Ca -3.3, GalR3 antag -4.5, GPR7 antagonist 19.3 and OX1R antag-2 39.9*.
`Cc1ccc2c(c1)C(=NC1CCCCC1)c1cc3ccccc3nc1-2` gave OX1R antag-1 17.4, CHO parental Ca -13.8, GalR3 antag -4.9, GPR7 antagonist -8.2 and OX1R antag-2 74.9*.
Screening CCN1CCN(c2nc(SC)nc3sc4c(c23)CC(C)(C)OC4)CC1 returned GalR3 antag 2.7 and GPR7 antagonist 3.6.
Screening CC(=O)N(c1ccc2oc(=O)sc2c1)S(=O)(=O)c1ccccc1 returned OX1R antag-1 -13.1, CHO parental Ca 3.3, GalR3 antag 0.6, GPR7 antagonist -8.5 and OX1R antag-2 16.5.
Screening Cc1ccc(S(=O)(=O)N2[C@@H](CCO)OC[C@H]2C(C)C)cc1 returned GalR3 antag -5.6.
For O=C(Nc1cccnc1)c1ccc([N+](=O)[O-])cc1Cl the results were OX1R antag-1 -17.5, CHO parental Ca -5.7, GalR3 antag -4.1, GPR7 antagonist -1.6 and OX1R antag-2 55.6*.
C=CCN(CC=C)Cc1cc(=O)oc2cc(OC)ccc12 was read as GalR3 antag -6.6.
O=c1cc(-c2ccc(O)cc2)oc2c1ccc1ccccc12 was read as OX1R antag-1 -5.1, CHO parental Ca -3.4, GalR3 antag -8.8 and OX1R antag-2 44.3*.
`O=C1C(C=Nc2ccccc2O)=C(O)c2ccccc21` gave OX1R antag-1 6.3, CHO parental Ca -16.6, GalR3 antag -8.8, GPR7 antagonist 15.2 and OX1R antag-2 59.1*.
`Cc1[nH]c2ccccc2c1C(=O)c1c(N)[nH]c(C(=O)c2ccc(Br)cc2)c1-c1ccc(Br)cc1` gave GalR3 antag -5.7.
`Cc1ccc(-n2nnnc2SCC(=O)NC(C(=O)O)(c2ccccc2)c2ccccc2)cc1C` gave OX1R antag-1 -13.0, CHO parental Ca -14.5, GalR3 antag -2.9, GPR7 antagonist -3.6 and OX1R antag-2 57.4*.
For CC(=O)N1CCN(c2ccccc2NC(=O)COc2cc(C)ccc2C(C)C)CC1 the results were OX1R antag-1 -8.2, CHO parental Ca -12.5, GalR3 antag -0.2, GPR7 antagonist 20.8* and OX1R antag-2 37.3.
Cc1nn(C)c(C(=O)Nc2ccc3c(c2)OCO3)c1[N+](=O)[O-] was read as GalR3 antag -0.9 and GPR7 antagonist -2.4.
C=CCn1c(SCC(=O)Nc2cccc(S(N)(=O)=O)c2)nc2sc(C)c(C)c2c1=O was read as OX1R antag-1 2.2, CHO parental Ca 9.7, GalR3 antag -6.8 and OX1R antag-2 32.6*.
CCCN1CCCCC(NC(=O)c2ccc(Cl)cc2Cl)C1=O (centres undefined) was read as GalR3 antag 0.3.
`COc1ccc(N2CCN(C(=O)CCc3ccc(S(=O)(=O)NCC(C)C)cc3)CC2)cc1` gave OX1R antag-1 -6.7, CHO parental Ca -4.3, GalR3 antag -4.5, GPR7 antagonist 2.0 and OX1R antag-2 7.2.
Screening COc1cc(F)ccc1CN1CCC(C(=O)Nc2ccc(Oc3ccccc3)nc2)CC1 returned OX1R antag-1 -13.8, CHO parental Ca -12.1, GalR3 antag -11.2, GPR7 antagonist 5.6 and OX1R antag-2 4.2.
For O=C(NC(=S)N1CCN(c2ccc([N+](=O)[O-])cc2)CC1)c1ccc(F)cc1 the results were OX1R antag-1 -35.1, CHO parental Ca -12.8, GalR3 antag -4.7, GPR7 antagonist 18.8 and OX1R antag-2 55.9*.
For Cc1csc(=O)n1CCC(=O)OCC(=O)c1c(N)n(CC(C)C)c(=O)n(C)c1=O the results were OX1R antag-1 -12.2, CHO parental Ca -10.6, GalR3 antag -2.9 and OX1R antag-2 12.2.
COc1cc(OC)cc(C(=O)NCc2cc(C)nc3ccccc23)c1 was read as OX1R antag-1 12.9, CHO parental Ca -24.4, GalR3 antag -4.8, GPR7 antagonist -17.7 and OX1R antag-2 62.9*.
COc1cc(Nc2ccc(C(=O)O)cc2[N+](=O)[O-])cc(OC)c1 was read as OX1R antag-1 -6.6, CHO parental Ca -3.2, GalR3 antag 0.0, GPR7 antagonist -9.5 and OX1R antag-2 53.7*.
O=C(C1CCN(S(=O)(=O)c2cccc3cccnc23)CC1)N1CCN(c2ccc(Cl)cc2)CC1 was read as OX1R antag-1 -20.0, CHO parental Ca -2.2, GalR3 antag -3.3, GPR7 antagonist 17.3* and OX1R antag-2 13.4.
For COc1cc2c(cc1NC(=O)C(c1ccccc1)c1ccccc1)CCCC2 the results were OX1R antag-1 36.2, CHO parental Ca 32.5*, GalR3 antag -2.5, GPR7 antagonist -6.9 and OX1R antag-2 20.6.
Screening CN(c1cccc(NC(=O)c2ccc(N(C)S(=O)(=O)c3ccccc3)cc2)c1)S(C)(=O)=O returned OX1R antag-1 67.4*, CHO parental Ca 62.1*, GalR3 antag -6.7, GPR7 antagonist 6.4 and OX1R antag-2 21.2.
`CCc1nnc(NC(=O)c2cc3ccccc3oc2=O)s1` gave OX1R antag-1 -12.8, CHO parental Ca -5.4, GalR3 antag -3.4, GPR7 antagonist 15.0 and OX1R antag-2 76.6*.
Screening CC(C)OCCCNC(=O)CN1C(=O)/C(=C/c2ccccc2)Sc2ccccc21 returned OX1R antag-1 19.2, CHO parental Ca -18.0, GalR3 antag -2.8, GPR7 antagonist -8.0 and OX1R antag-2 69.4*.
